Nine compounds from ChEMBL document CHEMBL5584326, “Second-generation piperazine derivatives as promising radiation countermeasures” (RSC Med Chem, 2024) can be followed below.

The subject of one data set is MCF7. Description: Cytotoxicity against human MCF7 cells assessed as reduction in cell viability at 100 uM measured after 48 hrs by WST-1 assay. It is filed as toxicity, cell-based. The settings on record: mcf7, 48 h. The procedure, abridged: (§1)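 Cells kept at 37 °C in humidified 5% CO2, adherent lines under 10 passages, suspension lines under 20, exponential phase. Seeded at 1–50 × 10^3 cells per well, settled overnight, then a single 48 h exposure at 100 μM final. WST-1 read at 440 nm. Proliferation given as % of 0.1% DMSO mock control, mean of three independent experiments.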

In the next data set the test system is A549. Description: Cytotoxicity against human A549 cells assessed as reduction in cell viability at 100 uM measured after 48 hrs by WST-1 assay. It is filed as toxicity, cell-based. The settings on record: a549, 48 h. The procedure, abridged:
as §1
On the technique in general: Tetrazolium dyes change colour on reduction, which living cells bring about.

The next data set deals with MRC5. Description: Cytotoxicity against human MRC5 cells assessed as reduction in cell viability at 100 uM measured after 48 hrs by WST-1 assay. It is filed as toxicity, cell-based. Particulars: mrc5, 48 h. The procedure, abridged:
as §1

The next data set relates to MOLT-4. Description: Cytotoxicity against human MOLT-4 cells assessed as reduction in cell viability at 100 uM measured after 48 hrs by WST-1 assay. It is filed as toxicity, cell-based. The settings on record: molt-4, 48 h. The procedure, abridged:
as §1

Another data set deals with HT-29. Description: Cytotoxicity against human HT-29 cells assessed as reduction in cell viability at 100 uM measured after 48 hrs by WST-1 assay. It is filed as toxicity, cell-based. The settings on record: ht-29, 48 h. A digest of the protocol:
as §1

The test system of the next data set is PANC-1. Description: Cytotoxicity against human PANC-1 cells assessed as reduction in cell viability at 100 uM measured after 48 hrs by WST-1 assay. It is filed as toxicity, cell-based. Particulars: panc-1, 48 h. The procedure, abridged: as §1
Data set [1] in a line: Cytotoxicity against human PBMC assessed as optimal non-toxic concentration required to show >=90 to 100% cell viability measured after 48 hrs by MTS assay. It is filed as toxicity, cell-based. Particulars: read-out: Activity. A digest of the protocol: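 PBMCs from a healthy donor were isolated on Histopaque-1077 and cultured in RPMI 1640 with 20% inactivated FBS. About 5×10^4 cells per well were exposed 48 h at 37 °C, 5% CO2 to 10–1000 μM. MTS was added 4 h before reading at 490 nm, blank subtracted, untreated control set to 100%. Concentration taken as viability ≥90% and not below control (P 0.05), mean of ≥3 measurements.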

In a further data set the test system is SAOS-2. Description: Cytotoxicity against human SAOS-2 cells assessed as reduction in cell viability at 100 uM measured after 48 hrs by WST-1 assay. It is filed as toxicity, cell-based. Particulars: saos-2, 48 h. The procedure, abridged:
as §1

A further data set relates to Jurkat. Description: Cytotoxicity against human Jurkat cells assessed as reduction in cell viability at 100 uM measured after 48 hrs by WST-1 assay. It is filed as toxicity, cell-based. The procedure, abridged:
as §1

A short description of data set [2]: Cytotoxicity against human PBMC assessed as reduction in cell viability at 20 uM measured after 48 hrs by MTS assay. It is filed as toxicity, cell-based. A digest of the protocol:
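PBMCs isolated from whole blood of a healthy donor by Histopaque-1077 density centrifugation, cultured in RPMI 1640 GlutaMAX with 20% inactivated FBS and penicillin/streptomycin. About 5×10^4 cells/well exposed to 10–1000 μM for 48 h at 37 °C, 5% CO2. MTS added 4 h before reading absorbance at 490 nm, cell-free medium blank subtracted. Untreated control set as 100%; mean of ≥3 independent measurements.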

Another data set concerns Blood. Description: Radioprotective activity against 3 Gy gamma radiation-induced DNA damage in human whole blood assessed as reduction in number of dicentric chromosomes per cell by measuring radioprotection factor at 1000 uM preincubated for 1 hr followed by 3 Gy gamma irradiation and measured after 48 hrs by giemsa staining based microscopic analysis relative to control. It is filed as functional. Particulars: time 49 hrs. A digest of the protocol: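 Heparinized whole blood from healthy male donors, 60 min compound pre-exposure, then single 3 Gy 60Co gamma dose at 0.6 Gy/min. After 30 min at 37 °C, cultured in RPMI 1640 with 20% FBS and 2% PHA. Colcemid 0.25 μg/ml added at 48 h, harvest at 50 h, KCl hypotonic, methanol:acetic acid fixation, 5% Giemsa. Automated metaphase scoring. RF = […].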

Molecules are shown by their SMILES.

For the compound `OCCN1CCN(CC(O)COc2cccc(Cl)c2)CC1` (stereo not drawn), the Activity result with MCF7, with A549, in the data set with MRC5, in the data set on MOLT-4, in the data set on HT-29 and in the data set on PANC-1 was “Non-Toxic” throughout. For the same compound, the Activity entry in the data set with SAOS-2 and with Jurkat was “Non-Toxic” each time. Further, the MNTC at 48 h in [1] is 500 µM.
`OCCN1CCN(CC(O)COc2cc(Cl)c(Cl)cc2Cl)CC1` (stereo not drawn): the Activity result in the data set on MCF7, in the data set on A549, with MRC5, in the data set with MOLT-4, with HT-29 and in the data set on PANC-1 was “Toxic” each time. The Activity result in the data set on SAOS-2 and in the data set with Jurkat was “Toxic” throughout.
Turning to `NCCCNCCSP(=O)(O)O` [AMIFOSTINE], the Activity entry in [2] is listed as “Toxic”. For the same compound, the MNTC at 48 h in data set [1] amounted to 10 µM.
For `COc1cc([N+](=O)[O-])ccc1OCC(O)CN1CCN(CCO)CC1` (stereo not drawn), the Activity result in the data set on MCF7, in the data set on A549, with MRC5, with MOLT-4, with HT-29 and in the data set with PANC-1 was “Non-Toxic” each time. For the same compound, the Activity result with SAOS-2 and in the data set on Jurkat was “Non-Toxic” each time. For the same compound, the MNTC at 48 h in data set [1] came out at 500 µM.
Turning to `O=[N+]([O-])c1cc(OCC(O)CN2CCN(CCO)CC2)ccc1Cl` (stereo not drawn), the Activity result in the data set on MCF7, in the data set with A549, in the data set on MRC5, with MOLT-4, in the data set on HT-29 and with PANC-1 was “Non-Toxic” throughout. Besides, the Activity entry with SAOS-2 and in the data set on Jurkat was “Non-Toxic” throughout. For the same compound, the MNTC at 48 h in data set [1] stood at 200 µM.
In the case of `OCCN1CCN(CC(O)COc2ccc(F)cc2)CC1` (stereo not drawn), in the data set with Blood, the PI stood at 1.53. Moreover, the Activity result in the data set on MCF7, with A549, in the data set with MRC5, with MOLT-4, with HT-29 and in the data set with PANC-1 was “Non-Toxic” each time. Besides, the Activity entry in the data set on SAOS-2 and in the data set on Jurkat was “Non-Toxic” throughout. Also, the MNTC at 48 h in [1] came to 1000 µM.
In the case of `COc1ccc(OCC(O)CN2CCN(CCO)CC2)c([N+](=O)[O-])c1` (stereo not drawn), the Activity result in the data set with MCF7, in the data set on A549, with MRC5, in the data set with MOLT-4, in the data set with HT-29 and with PANC-1 was “Non-Toxic” each time. Besides, the Activity entry in the data set on SAOS-2 and with Jurkat was “Non-Toxic” each time. For the same compound, the MNTC at 48 h in [1] came out at 500 µM.
On to `OCCN1CCN(CC(O)COc2ccc(Oc3ccc(F)cc3)cc2)CC1` (stereo not drawn), for which the Activity result with MCF7, in the data set with A549, with MRC5, with MOLT-4, in the data set with HT-29 and in the data set on PANC-1 was “Toxic” each time. The Activity entry in the data set with SAOS-2 and in the data set on Jurkat was “Toxic” in each case.
Turning to `O=[N+]([O-])c1ccc(OCC(O)CN2CCN(CCO)CC2)c(F)c1` (stereo not drawn), the Activity entry with MCF7, in the data set with A549, in the data set with MRC5, in the data set with MOLT-4, with HT-29 and in the data set with PANC-1 was “Non-Toxic” throughout. The Activity entry in the data set on SAOS-2 and in the data set on Jurkat was “Non-Toxic” throughout. For the same compound, the MNTC at 48 h in data set [1] came out at 500 µM.
